Measured values collected from several papers.
pEC50, pIC50: −log10 of the molar value. In brackets after ≈: the same amount, converted by molar mass.

CCC(=CCc1c(O)cc2c(c1O)C(=O)C[C@@H](c1ccc(O)cc1)O2)CC
inhibition (HeLa; cell growth or viability, MTT; 100 µM, 48 h): 99.5%

CNC(=S)NN=Cc1ccc(O)c(OC)c1
pIC50 (Leishmania major; parasite growth; J774.A1; 72 h, intracellular, amastigote): 3.95

COc1c(N2C[C@@H]3CCCN[C@@H]3C2)c(F)cc2c(=O)c(C(=O)O)cn(C3CC3)c12
MIC50 (Enterococcus faecalis; microbial growth, broth dilution; clinical isolate): 0.5 µg/mL (≈ 1.25 µM)

C[C@@H]1[C@H](O)[C@@H](C)/C=C/C=C/C=C/C=C/C=C/C=C/C=C/[C@H](O[C@@H]2O[C@H](C)[C@@H](O)[C@H](N)[C@@H]2O)C[C@@H]2O[C@](O)(C[C@@H](O)C[C@@H](O)[C@H](O)CC[C@@H](O)C[C@@H](O)CC(=O)O[C@H]1C)C[C@H](O)[C@H]2C(=O)O
pIC50 (Leishmania major; parasite growth, MTT; 72 h, promastigote): 5.02

COc1ccc(Nc2cnnc3cc(-c4cnc(N5CCCN(C)CC5)nc4)ccc23)nc1
pEC50 (Leishmania major; parasite growth; intracellular, amastigote): < 4.64

CCC(=CCc1c(O)cc2c(c1O)C(=O)C[C@@H](c1ccccc1O)O2)CC
inhibition (HeLa; cell growth or viability, MTT; 30 µM, 48 h): 9.27%

COc1ccc(Nc2cnnc3cc(-c4cnc(N5CCN(C)CC5)nc4)ccc23)cc1Cl
pEC50 (Leishmania major; parasite growth; intracellular, amastigote): < 5.66

CC[C@H]1OC(=O)[C@H](C)[C@@H](O[C@H]2C[C@@](C)(OC)[C@@H](O)[C@H](C)O2)[C@H](C)[C@@H](O[C@@H]2O[C@H](C)C[C@H](N(C)C)[C@H]2O)[C@](C)(O)C[C@@H](C)/C(=N\OCOCCOC)[C@H](C)[C@@H](O)[C@]1(C)O
MIC90 (Enterococcus faecalis; microbial growth; clinical isolate): > 128 µg/mL
